Laboratory results from the EternaBench riboswitch data.

Assays:
MS2 coat protein [1] = experiment: apparent Kd, MS2 coat protein; higher = weaker binding; RNA-MaP array; conditions: designed as: ON switch for flavin mononucleotide
Outline: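 Apparent Kd was taken as the median of binding curves fitted cluster by cluster. The designed RNAs were made by transcription of sequenced DNA templates on an Illumina sequencing chip and exposed to fluorescently labeled MS2 coat protein (1.5 nM to 3 μM) at room temperature, with or without input ligand, for 0.8–1.5 h at the lowest and 10–20 min at the highest concentrations. Any design measured on fewer than 10 clusters was left out.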

MS2 coat protein [2] = experiment: apparent Kd, MS2 coat protein; higher = weaker binding; RNA-MaP array; FMN 200 µM where present
Outline: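 Two titrations, one without ligand and one with constant ligand, were run with SNAP-549-labelled MS2 coat protein from 0.7 or 1.5 nM, doubling to 3 µM. The targets were designs transcribed by stalled E. coli RNA polymerase on Illumina sequencing-chip clusters, in 100 mM Tris-HCl pH 7.5, 80 mM KCl, 4 mM MgCl2, BSA, DTT, yeast tRNA and Tween-20. The apparent Kd is the median of filtered per-cluster binding-curve fits, with green signal normalised to red-channel RNA signal and control-cluster median Fmax.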

[3] = ligand present: flavin mononucleotide
[4] = designed as: OFF switch for flavin mononucleotide, no ligand
[5] = ligand present: flavin mononucleotide, designed as: OFF switch for flavin mononucleotide
[6] = designed as: ON switch for flavin mononucleotide, no ligand
[7] = ligand present: flavin mononucleotide, designed as: ON switch for flavin mononucleotide

Sequence | apparent Kd (MS2 coat protein [2]; [4]) | apparent Kd (MS2 coat protein [2]; [5]) | apparent Kd (MS2 coat protein [2]; [6]) | apparent Kd (MS2 coat protein [2]; [7]) | also measured
UGGGUCCGAUCAGGAUAUUAGCUACCGGAGUAUGACUGGUACUACAUGAGGAUCACCCAUGUUGCUAAGAAGGGAUGAACUGAA | – | – | – | – | apparent Kd (MS2 coat protein [1]; no ligand): 97.4 nM; apparent Kd (MS2 coat protein [1]; [3]): 26.6 nM
CUUUGUGGCCAAGGAUAUCCUGGCACAGUACAUGAGGAUCACCCAUGUCGAAGACAUGGUCGUACGGAGAAGGUGGGCACCCUC | – | – | – | – | apparent Kd (MS2 coat protein [1]; no ligand): 511 nM
GCGUGAGCGACGUGUCUUCCACAUGAGGAUCACCCAUGUCGCAGAAGGACUUGAAUCGUAUUAAAGUAGGAUAUGCGUAGGACG | – | – | – | – | apparent Kd (MS2 coat protein [1]; no ligand): 38.3 nM; apparent Kd (MS2 coat protein [1]; [3]): 29 nM
UUUAAGUGAGGAUAUACGAAUAGUAAGUAAGUAUUACAGACGUAGAAGGCACAUGAGGAUCACCCAUGUAAAUA | 30.1 nM | 28.2 nM | – | – | –
GGAGCACAUGAAUACAUGAGGAUCACCCAUGUCGAAUGAUAUGAGGAUAUGCAUCGGAAAACGAUGUAGAAGGCAUAGUGCUCC | – | – | 60 nM | 11.4 nM | –
GCAGUACGCCUGGCAAUUUGCAAGCAGGAUAUCAGGCACCGUGGGACAUGAGGAUCACCCAUGUCUGAGAAGGGCUGGAGUUGC | 10.7 nM | 23.1 nM | – | – | –
CCAGAUAUGUGAGGAUAUAGAGUGGAAUACACUCUAGAAGGUAUGUGAAAACAUGAGGAUCACCCAUGUCAUUGAUUAUCUGGA | – | – | 26 nM | 27.5 nM | –
UGAUCAAAUGUCAGGAUAUGCUGUUGUAAUCAACAGCAGAAGGGACAUGAGGAUCACCCAUGUCUUGUCGAUUU | 12.9 nM | 37.3 nM | – | – | –
AGAAAACAUGAGGAUCACCCAUGUCAGGAUAUCCUGCGGCAAUACACGCCGCGUUGUCGGAGAAGGGACAGGGA | 39 nM | 102 nM | – | – | –
GAGUGUACGGAGGAUAUGUUAUACGAUGACCGAACAGAAGGCCGAACAUGAGGAUCACCCAUGUGUCUUCUAGG | 16 nM | 22.8 nM | – | – | –
UAGAUGUGAGGAUAUGGUAAAGAUAGAAUGAUGAAAGAACUCCAGAAGGCACAUGAGGAUCACCCAUGUAGAUG | 26.9 nM | 55 nM | – | – | –
UUACGUCCCGUUUACAUGAGGAUCACCCAUGUCGAAAGAGCGGAGGAUAUGCUACCUAGUUGGUAGCAGAAGGUUGCAACGUCG | – | – | 17.7 nM | 28.3 nM | –
AGAUCACAUGAGGAUCACCCAUGUCAGGAUAUGAUACUAUGUACUUCGGUACAUAGUAUCAGAAGGGAUAUGAA | 95.2 nM | 193 nM | – | – | –
AGCGGCGCGGGCCACCGCAAAACCAGAAGGACAUGAGGAUCACCCAUGUAACAAAACAGGGCGGUGUAGGAUAUGGCAGACCCG | 14.7 nM | 23.8 nM | – | – | –
AGCGGCGCAGACCACCGCAAAACCAGAAGGACAUGAGGAUCACCCAUGUAACAAAACAGGGCGAUGUAGGAUAUGGCAGACCCA | 13 nM | 13.7 nM | – | – | –
GCCAGUUGAGGAUAUGCAGGUGGGUGCCCUGAUCCUCUGUUACAUGAGGAUCACCCAUGUAGAAGGCAAUGUCA | 92.4 nM | 123 nM | – | – | –
GCUAUCGGGUGAGGAUAUAUGGUUGUGAUUAAAAUAGAAGGCAUCUCAGAAGACAUGAGGAUCACCCAUGUAGUUAAGAUGGCA | – | – | 63.4 nM | 46.8 nM | –
AAGAGGAAAGCAGGAUAUCUAUAGGCUCCUUAACAUGAGGAUCACCCAUGUAGAGAAGGGCUAAGACCGACUCUUCGGAGUUGG | 8.69 nM | 25.3 nM | – | – | –
AAACGGAUCCGCGGUUGAUGCUAACUAGAAGGGCAGGUCACAUGAGGAUCACCCAUGUAGUAUAUGUAGGAUAUAGGAAGCGUG | – | – | 140 nM | 26.9 nM | –
GUCGGAAACGACAAUGAUAGGACUGAGGAUAUACAUAAGUUAGUCCACACAUGAGGAUCACCCAUGUAGAAGGCAGUCCUAUCU | 29.5 nM | 357 nM | – | – | –
GGAUAGGACAGAGGAUAUACGUGCUAGGGAUACUAGCAAAAUUUCCUCACAUGAGGAUCACCCAUGUAGAAGGCUGUCCUAUCG | 16.1 nM | 416 nM | – | – | –
UGACGUAAAGAGAAGGGCUACUGGUUGAAACCUGCGGCCUCUGGAACAUGAGGAUCACCCAUGUAGCAGGAUAUCUUUGCAUCA | 166 nM | 18.1 nM | – | – | –
ACUAAAGAAGGAUAUACUAACGAACCUCAAACAUAGAUAAGACAUGAGGAUCACCCAUGUAGAAGGUCUAGACU | 44.2 nM | 37.4 nM | – | – | –
UGGUACUAGGGAGGAUAUGGGAAGAUACAUGAGGAUCACCCAUGUUUAAGAAUGCCGAGAGGCAACUAGAAGGCCCUAGUACCG | – | – | 475 nM | 21.9 nM | –
GCGUCAGGAGGAUAUACAUGAGGAUCACCCAUGUAACACGGGAUAGUAGUAUAGUAGAGUAGAAGGCCUAUAGU | 37.5 nM | 46 nM | – | – | –
GUCUUACAUGAGGAUCACCCAUGUGAGGAUAUGGUUUCGCUGGCCGUAGCCAGUGGAACCAGAAGGCGCAUGAU | 25.7 nM | 44.9 nM | – | – | –
AGCUAGUCAGGAUAUACGUACAUGUCAUUAGACGUGAAGGGACAUGAGGAUCACCCAUGUAGAAGGGACUAGCA | 40 nM | 164 nM | – | – | –

Sequence | apparent Kd (MS2 coat protein [2]; [4]) | apparent Kd (MS2 coat protein [2]; [5]) | apparent Kd (MS2 coat protein [2]; [6]) | apparent Kd (MS2 coat protein [2]; [7]) | also measured
AGAAGGCUACAGAAGGGACACACACGGCGGGAGUCAGGAUAUGUAGAGAAAACGUUACAUGAGGAUCACCCAUGUAGACCUUCC | – | – | 123 nM | 19.9 nM | –
AGAGCCUCGUGAGGAUAUACAUGAGGAUCACCCAUGUAAAUGAAUGAACGGAGGAAACUCCGAAUGUAGAAGGCACGAGGCUCA | 27.9 nM | 166 nM | – | – | –
GUACUUGUGCAGAAGGGCAUUUAAUUAGAUUUUUAUGUUGAUCAGAAAUGCAGGAUAUGUUAAACAUGAGGAUCACCCAUGUAC | – | – | 171 nM | 13.1 nM | –
ACUUUCAUUGUGAGGAUAUGCCCAAAUAAAAGCGGGCAGAAGGCACAUGAGGAUCACCCAUGUCCUGCGGUUAU | 34.6 nM | 394 nM | – | – | –
UUUUAACAUGAGGAUCACCCAUGUGAGGAUAUCGAAAUUUAUAUUUAUAUUAAUUAAACGAGAAGGCACAUUUU | 90.9 nM | 110 nM | – | – | –
AGUAAGCUUGAGAAGGUGAAGUGGAAACAUGAGGAUCACCCAUGUAUUAGGAAGCCUGGUUUUGUCAAGGAUAUCGGGUUUACA | – | – | 12.2 nM | 12.6 nM | –
AGAUUUGUACAUGAGGAUCACCCAUGUUAAUAGGUGGUUGUCAGAAGGCAUUAAUAGAGAUUUAAUGAGGAUAUGAAUUAACAA | – | – | 903 nM | 593 nM | –
AUUAAACAUGAGGAUCACCCAUGUCAACAAAGUCGAGGAUAUGGGCAUAUUAUCUUAUUACCAGAAGGCGAAUAAU | – | – | 390 nM | 44 nM | –
AAUAUAAAGAGCUGGUAAAACUCAACAUGAGGAUCACCCAUGUAGGAUAUCAGCACGAUAAGUGCUGAGAAGGACAUCCAGCUC | 16.3 nM | 17.1 nM | – | – | –
AGUUAAUAUCGAGGAUAUGUCUAGACACAUGAGGAUCACCCAUGUAUGUGUAUAGAAGGCGAUAUUAACAGCAUGUUACAUGCG | – | – | 39 nM | 16.1 nM | –
GGUAGACAAAGUCUACCAAUACGAACAUGAGGAUCACCCAUGUAGGAUAUGCUACUCAAAGAGUAGCAGAAGGACAUGUGUCUU | 29.5 nM | 160 nM | – | – | –
GGGCUGUCAGGAUAUCCCGGGCCCGGGUAAAUUUGGGCCCGGGAGAAGGGACAUGAGGAUCACCCAUGUGGCCC | 39.2 nM | 40.5 nM | – | – | –
GUCAGCUCGUGAGGAUAUACAACACUGCUUCGGCAGUGUAUUAAGAUCACAUGAGGAUCACCCAUGUAGAAGGCAAGAGCUGAU | 13.2 nM | 227 nM | – | – | –
CUUCUCAAAGGAUAUCACGGUAAUAACAUGAGGAUCACCCAUGUGCAAUUCGUGUCCCUGUGAGAAGGUUGAGAAG | 10.5 nM | 18.2 nM | – | – | –
ACUAUACGAGGAUAUACUGACGGGCCUCGGGCGUCCCUGCGACAUGAGGAUCACCCAUGUAGAAGGCGUAUACU | 39.2 nM | 92.8 nM | – | – | –
GCGUAUAUAAGAUUUAUUUAACAGUCAGAAGGUGAUAAUACGACAUGAGGAUCACCCAUGUAAUUCAAGGAUAUGAUCUUACGC | – | – | 133 nM | 65.7 nM | –
UAAUCUCAGAUAGGAUAUAUAGGAUGAUUUAAGACUGAACAUGAGGAUCACCCAUGUGAUUAUCUGUAGAAGGAUCAAUUACCC | – | – | 392 nM | 351 nM | –
UUCAGCUUGACAGGAUAUACAUGUCAGCGAAAGCUGACUAUCUUAAUAACAUGAGGAUCACCCAUGUAGAAGGGUCGAGCUGAA | 16.4 nM | 25.6 nM | – | – | –
UGGUCCUAGGGAGGAUAUGGGAAGAUACAUGAGGAUCACCCAUGUUUAAGAAUGCCGAGAGGCAACUAGAAGGCCCUAGUACCU | – | – | 439 nM | 20.6 nM | –
GAUGAGAGAGGAUAUACAUGAGGAUCACCCAUGUAAUUUUCGGACAUGGAAGCUGGAUGUAGAAGGCUCGCAUG | 20 nM | 46.2 nM | – | – | –
AAUACAUGAGGAUCACCCAUGUAAAGUUCAAACAAUAUGAGUGAGGAUAUACUGAGUUAGUUAUGGUAGAAGGCACUGGGUACA | – | – | 23.1 nM | 21.8 nM | –
GUGCCUUGGGAGAAGGCCGUAUGCAAAGCAUACGGAGGAUAUCCAUACCGGAAACGGACAUGAGGAUCACCCAUGUGGCACAAA | – | – | 15.1 nM | 6.03 nM | –
GCUGCGCGAGGAUAUGCGGUUUGCGCUGUGGCCCGUGGCGUACAUGAGGAUCACCCAUGUAGAAGGCGUGUGGG | 22.9 nM | 23.3 nM | – | – | –
UUCAUGUGAGGAUAUCAGUAGUAAAAAAAUAAAAUUACUACUGAGAAGGCACAUGAGGAUCACCCAUGUGUCUC | 22.1 nM | 26.6 nM | – | – | –
GAGUACUUAGGAUAUACAUGAGGAUCACCCAUGUCUAGGCGGCGCUGGGUCCCUCGCAGUAGAAGGAAGCGCUG | 24.6 nM | 42.3 nM | – | – | –
UAUACUUACGAAGGAUAUGGUUACAUGAGGAUCACCCAUGUAUGUAUAUUGAUCUUGUAUUUUAACCAGAAGGUCGUGAGUAUA | 143 nM | 114 nM | – | – | –
UUAAUUCUGAUUCUUGAAAUACAUGAGGAUCACCCAUGUUCACAGGAUAUUGAUUAUGUUAGUAACAAGAAGGGUGUAACAUAU | 30.6 nM | 85.6 nM | – | – | –
